Measured values published in ChEMBL document CHEMBL5505959, “Identification of 4-amino-2-Pyridones as new potent PCSK9 inhibitors: From phenotypic hit discovery to in vivo tolerability” (Eur J Med Chem, 2024).
The source made the active and inactive calls. No cut-off for these calls is given here.

Key:
[1] = Toxicity in C57BL/6 mouse assessed as reduction in ALT plasma level at 40 mg/kg, sc measured after 7 days by ELISA method; assay type: organism-based; details: in vivo, 168 h, time 7 day
In short: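 Male C57BL/6J mice, 3 months old, dosed subcutaneously at 40 mg/kg daily for seven days in Transcutol. Killed under isoflurane 6 h after the final dose. Retro-orbital blood taken into EDTA and spun at 3000 rpm, 4 °C, 10 min. Plasma ALT measured by ELISA kit. Mean ± SEM, n = 5–6 per group.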

HepG2 [2] = experiment: Downregulation of simvastatin induced PCSK9 expression in human HepG2 cells measured after 24 hrs by Western blot analysis; assay type: functional, cell-based
In short: (§1)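 HepG2 cells were treated overnight or for 24 h, alone or with simvastatin 40 μM. Lysates (1 % NP-40, 150 mM NaCl, 50 mM Tris-HCl pH 7.5) were loaded at 25 µg protein on 4–20 % SDS-PAGE. Blots were probed for proPCSK9, mature PCSK9 and LDLR, and densitometry was normalized to β-actin or GAPDH. Mean ± SD of three independent experiments.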

HepG2 [3] = experiment: Cytotoxicity against human HepG2 cells assessed as reduction in cell viability at 5 uM measured after 24 hrs by SRB assay relative to control; assay type: functional
In short: (§2)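 HepG2 seeded 8000 cells/well in complete MEM; next day medium replaced with 0.4 % FBS medium containing compound or DMSO control. Viability was read by sulforhodamine B assay after 24 h, with absorbance at 570 nm. Dose-response series used 6.25, 12.5, 25, 50 or 100 μM; newer analogues were tested at a fixed 5 μM. Data are mean ± SD of three independent experiments.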

HepG2 [4] = experiment: Cytotoxicity against human HepG2 cells assessed as reduction in cell viability at 100 uM measured after 24 hrs by SRB assay; assay type: functional, cell-based; in short: as §2
HepG2 [5] = experiment: Downregulation of PCSK9 mRNA level in human HepG2 cells at 6 to 25 uM by qRT-PCR analysis; assay type: functional, cell-based; details: dose 6-25 µM
In short: (§3)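 Total RNA was taken from treated HepG2 cells for RT-qPCR of PCSK9, FAS and HMG-CoA reductase. Cycling was 50 °C 10 min, 95 °C 2 min, then 40 cycles of 95 °C 5 s and 60 °C 10 s. Relative quantification used ΔΔCt against 18S, corrected for primer efficiency. Mean ± SD of three independent experiments.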

HepG2 [6] = experiment: Downregulation of PCSK9 protein level in human HepG2 cells at 5 uM by Western blot analysis; assay type: functional, cell-based; in short: as §1
HepG2 [7] = experiment: Cytotoxicity against human HepG2 cells assessed as reduction in cell viability at 6 to 100 uM measured after 24 hrs by SRB assay; assay type: functional, cell-based; details: dose 6-100 µM; in short: as §2
[8] = Downregulation of PCSK9 expression in human HepG2 cells at 6.25 to 12.5 uM by Western blot analysis relative to control; assay type: functional; details: dose 6.25-12.5 µM; in short: as §1
[9] = Downregulation of simvastatin induced PCSK9 expression in human HepG2 cells at 12.5 uM by Western blot analysis relative to control; assay type: functional; in short: as §1
HepG2 [10] = experiment: Induction of LDLR expression in human HepG2 cells at 6.25 incubated for 24 hrs in presence of simvastatin by Western blot analysis; assay type: functional, cell-based; in short: as §1
[11] = Downregulation of proPCSK9 protein expression in human HepG2 cells at 12.5 uM by Western blot analysis relative to control; assay type: functional; in short: as §1
[12] = Downregulation of mature PCSK9 protein expression in human HepG2 cells at 12.5 uM by Western blot analysis relative to control; assay type: functional; in short: as §1
HepG2 [13] = experiment: Downregulation of proPCSK9 protein expression in human HepG2 cells at 6.25 uM by Western blot analysis; assay type: functional, cell-based; in short: as §1
HepG2 [14] = experiment: Downregulation of mature PCSK9 protein expression in human HepG2 cells at 6.25 uM by Western blot analysis; assay type: functional, cell-based; in short: as §1
HepG2 [15] = experiment: Downregulation of PCSK9 level in human HepG2 cells at 6.25 to 12.5 uM under conditioned media by ELISA method; assay type: functional, cell-based; details: dose 6.25-12.5 µM
In short: (§4)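 Secreted PCSK9 was measured in HepG2 conditioned media with a human PCSK9 DuoSet sandwich ELISA. Media were centrifuged at 15000 rpm for 10 min and diluted before reading absorbance at 450 nm. Values were normalized to HepG2 total protein content. Mean ± SD of three independent experiments.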

[16] = Downregulation of extracellular PCSK9 level in human HepG2 cells at 6.25 to 12.5 uM under conditioned media by ELISA method relative to control; assay type: functional; details: dose 6.25-12.5 µM; in short: as §4
HepG2 [17] = experiment: Downregulation of PCSK9 mRNA level in human HepG2 cells by qRT-PCR analysis; assay type: functional, cell-based; details: dose 6.25-25 µM; in short: as §3
HepG2 [18] = experiment: Effect on HMG-CoA reductase mRNA level in human HepG2 cells at 6.25 to 25 uM by qRT-PCR analysis; assay type: functional, cell-based; details: dose 6.25-25 µM; in short: as §3
HepG2 [19] = experiment: Effect on HMG-CoA reductase mRNA level in human HepG2 cells at 50 to 100 uM by qRT-PCR analysis; assay type: functional, cell-based; details: dose 50-100 µM; in short: as §3
HepG2 [20] = experiment: Inhibition of simvastatin induced PCSK9 activation in human HepG2 cells at 6.25 to 12.5 uM incubated for 24 hrs by luciferase assay; assay type: functional, cell-based; details: dose 6.25-12.5 µM
In short: (§5)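 HepG2 cells were seeded at 8 × 10⁵ per well and transiently transfected with pGL3-PCSK9-D4 (−440 to −94 region), or with SRE- or HNF-mutant constructs. At 48 h post-transfection, cells were treated 24 h with compound or simvastatin 5 μM. Promoter activity was read as luciferase luminescence.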

HepG2 [21] = experiment: Inhibition of basal PCSK9 activity in human HepG2 cells at 6.25 to 12.5 uM incubated for 24 hrs by luciferase assay; assay type: functional, cell-based; details: dose 6.25-12.5 µM; in short: as §5
HepG2 [22] = experiment: Inhibition of PCSK9 promotor activity in human HepG2 cells harbouring pGL3-PCSK9-HNF mutant at 6.25 to 12.5 uM incubated for 24 hrs by luciferase assay; assay type: functional, cell-based; details: dose 6.25-12.5 µM; in short: as §5
HepG2 [23] = experiment: Inhibition of PCSK9 promotor activity in human HepG2 cells harbouring pGL3-PCSK9-SRE mutant at 6.25 to 12.5 uM incubated for 24 hrs by luciferase assay; assay type: functional, cell-based; details: dose 6.25-12.5 µM; in short: as §5
HepG2 [24] = experiment: Inhibition of PCSK9 transcription activity in human HepG2 cells harbouring FLAG tagged PCSK9 at 6.25 to 12.5 uM incubated for 24 hrs by luciferase assay; assay type: functional, cell-based; details: dose 6.25-12.5 µM
HepG2 [25] = experiment: Effect on FAS mRNA level in human HepG2 cells at 6.25 to 25 uM by qRT-PCR analysis; details: dose 6.25-25 µM
HepG2 [26] = experiment: Cytotoxicity against human HepG2 cells assessed as reduction in cell viability at 50 to 100 uM measured after 24 hrs by SRB assay; assay type: functional, cell-based; details: dose 50-100 µM; in short: as §2
HepG2 [27] = experiment: Cytotoxicity against human HepG2 cells assessed as reduction in cell viability at 25 uM measured after 24 hrs by SRB assay; assay type: functional, cell-based; in short: as §2
HepG2 [28] = experiment: Downregulation of PCSK9 mRNA level in human HepG2 cells at 25 uM by qRT-PCR analysis; assay type: functional, cell-based; in short: as §3
[29] = Induction of LDLR expression in human HepG2 cells by measuring fold increase by Western blot analysis; assay type: functional; in short: as §1
HepG2 [30] = experiment: Effect on proPCSK9 expression in human HepG2 cells by Western blot analysis; assay type: functional, cell-based; in short: as §1
HepG2 [31] = experiment: Downregulation of proPCSK9 level in human HepG2 cells by Western blot analysis; assay type: functional, cell-based; in short: as §1
HepG2 [32] = experiment: Downregulation of mature PCSK9 level in human HepG2 cells by Western blot analysis; assay type: functional, cell-based; in short: as §1
HepG2 [33] = experiment: Induction of LDLR expression in human HepG2 cells by Western blot analysis; assay type: functional, cell-based; in short: as §1

SMILES: Cc1cc(C(=O)C2=C(O)C(=O)N(CCCN3CCOCC3)C2c2ccncc2)ccc1OCc1ccccc1 (configuration not stated)
- Activity [1]: Non-Toxic

SMILES: CCC(C)(C)C(=O)O[C@H]1C[C@@H](C)C=C2C=C[C@H](C)[C@H](CC[C@@H]3C[C@@H](O)CC(=O)O3)[C@H]21
- Activity (HepG2 [2]): inactive

SMILES: CC(=O)N(Cc1ccc(C(F)(F)F)cc1)c1cc(C)n(Cc2ccc(C(F)(F)F)cc2)c(=O)c1
- Activity (HepG2 [3]): >95%

SMILES: COc1ccc(Cn2c(C)cc(NC3CCCC3)cc2=O)cc1
- Activity (HepG2 [3]): >95%

SMILES: CCCCCNc1cc(C)n(CCCCC)c(=O)c1
- Activity (HepG2 [4]): Active
- Activity (HepG2 [5]): Active
- Activity (HepG2 [6]): Active

SMILES: Cc1cc(NCc2ccc(Cl)cc2)cc(=O)n1Cc1ccc(Cl)cc1
- Activity (HepG2 [3]): >95%

SMILES: CCCCCNc1cc(C)n(Cc2ccccc2)c(=O)c1
- Activity (HepG2 [3]): >95%

SMILES: CCCCCNc1cc(C)n(Cc2ccc(C(F)(F)F)cc2)c(=O)c1
- Activity (HepG2 [3]): >95%

SMILES: CCCCCn1c(C)cc(NCc2ccc(Cl)cc2)cc1=O
- Activity (HepG2 [7]): inactive
- Activity (HepG2 [5]): Active
- Activity (HepG2 [6]): Active

SMILES: Cc1cc(NCc2ccc(Cl)cc2)cc(=O)n1CCC(C)C
- Activity (HepG2 [3]): >95%

SMILES: CCCCCNc1cc(C)n(Cc2ccc(Cl)cc2)c(=O)c1
- Activity [8]: 65%
- Activity [9]: 100%
- Activity (HepG2 [10]): Active
- Activity [11]: 100%
- Activity [12]: 100%
- Activity (HepG2 [13]): inactive
- Activity (HepG2 [14]): inactive
- Activity (HepG2 [15]): Active
- Activity [16]: 35.8%
- Activity (HepG2 [17]): Dose-Dependent Effect
- Activity (HepG2 [18]): inactive
- Activity (HepG2 [19]): Active
- inhibition (HepG2 [20]): Active
- inhibition (HepG2 [21]): inactive
- inhibition (HepG2 [22]): inactive
- inhibition (HepG2 [23]): inactive
- inhibition (HepG2 [24]): inactive
- Activity (HepG2 [25]): inactive

SMILES: Cc1cc(NCCC(C)C)cc(=O)n1Cc1ccccc1
- Activity (HepG2 [3]): >95%

SMILES: CCCCCN(C(C)=O)c1cc(C)n(Cc2ccc(C(F)(F)F)cc2)c(=O)c1
- Activity (HepG2 [3]): >95%

SMILES: CCCCCn1c(C)cc(NCc2ccc(C(F)(F)F)cc2)cc1=O
- Activity (HepG2 [3]): >95%

SMILES: COc1ccc(CNc2cc(C)n(Cc3ccc(OC)cc3)c(=O)c2)cc1
- Activity (HepG2 [3]): >95%

SMILES: Cc1cc(NCCc2ccccc2)cc(=O)n1Cc1ccc(Cl)cc1
- Activity (HepG2 [26]): Active
- Activity (HepG2 [27]): inactive
- Activity (HepG2 [28]): Active

SMILES: Cc1cc(NCc2ccc(CCC(C)C)cc2)cc(=O)n1Cc1ccc(CCC(C)C)cc1
- Activity (HepG2 [3]): >95%
- fold change (FC) [29]: 3
- Activity (HepG2 [30]): inactive

SMILES: COc1cccc(CNc2cc(C)n(Cc3cccc(OC)c3OC)c(=O)c2)c1OC
- Activity (HepG2 [3]): >95%

SMILES: Cc1cc(NCc2ccccc2)cc(=O)n1CCC(C)C
- Activity (HepG2 [3]): >95%

SMILES: CCCCCn1c(C)cc(NCc2ccccc2)cc1=O
- Activity (HepG2 [3]): >95%

SMILES: CCCCCNc1cc(C)n(Cc2ccc(OC)cc2)c(=O)c1
- Activity (HepG2 [31]): Active
- Activity (HepG2 [32]): Active
- Activity (HepG2 [33]): inactive

SMILES: Cc1cc(NCc2ccc(C(F)(F)F)cc2)cc(=O)n1CC(C)C
- Activity (HepG2 [3]): >95%

SMILES: COc1ccc(CNc2cc(C)n(Cc3ccc(OC)c(OC)c3)c(=O)c2)cc1OC
- Activity (HepG2 [3]): >95%

SMILES: CCCCCNc1cc(C)n(Cc2cccc(OC)c2OC)c(=O)c1
- Activity (HepG2 [3]): >95%

SMILES: Cc1cc(NC2CCCC2)cc(=O)n1Cc1ccc(C(F)(F)F)cc1
- Activity (HepG2 [3]): >95%
